This is an account of results in ChEMBL document CHEMBL1154078, “Synthesis of novel purine nucleosides towards a selective inhibition of human butyrylcholinesterase” (Bioorg Med Chem, 2009).

Active and inactive are the calls of the source. The calls are words filed in the database; no cut-off is given here.

T1 sequence (P06276 whole entry): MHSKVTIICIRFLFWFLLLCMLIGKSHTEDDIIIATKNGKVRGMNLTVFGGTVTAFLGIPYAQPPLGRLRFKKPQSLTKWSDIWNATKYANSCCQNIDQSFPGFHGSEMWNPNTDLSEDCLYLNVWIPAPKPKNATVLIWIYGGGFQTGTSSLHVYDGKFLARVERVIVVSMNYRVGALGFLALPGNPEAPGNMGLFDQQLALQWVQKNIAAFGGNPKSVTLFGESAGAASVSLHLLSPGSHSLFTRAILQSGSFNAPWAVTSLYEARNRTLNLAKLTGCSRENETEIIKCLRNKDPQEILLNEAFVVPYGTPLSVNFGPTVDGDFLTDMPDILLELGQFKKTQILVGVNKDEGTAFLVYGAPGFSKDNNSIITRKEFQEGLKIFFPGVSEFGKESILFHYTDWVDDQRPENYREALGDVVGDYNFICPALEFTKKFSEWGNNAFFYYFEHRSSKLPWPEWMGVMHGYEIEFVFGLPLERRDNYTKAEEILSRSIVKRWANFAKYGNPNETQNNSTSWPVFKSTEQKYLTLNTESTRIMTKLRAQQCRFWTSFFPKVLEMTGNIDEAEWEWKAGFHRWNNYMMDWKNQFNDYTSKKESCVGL

System in the first data set: not listed separately
The experiment in a line: Cytotoxicity against human A549 cells assessed as cell viability at 200 ug/mL after 24 hrs by MTT assay relative to control. It counts as cell-based. Conditions: read-out: Activity. The method in brief:
(§1)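 A549 cells seeded, left 24 h to attach, then exposed to compound for 24 h. Hydrogen peroxide served as positive control and pure solvent as negative control. At 48 h of culture, MTT added to a final concentration of 0.5 mg/mL and incubated 3 h. Medium removed, cells washed twice, formazan dissolved in DMSO with shaking for 20 min at room temperature.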
Background: Formazan colour is commonly taken as a measure of viable cells.
Take `COC(=O)[C@@H](N=[N+]=[N-])[C@@H]1O[C@@H](n2cnc3nc(NC(C)=O)nc(Cl)c32)[C@@H]2OC[C@H](OCc3ccccc3)[C@]2(OCc2ccccc2)[C@@H]1OCc1ccccc1`: the viability at 24 h, 200 ug/mL was determined as 19.5%.

On to `CO[C@H]1O[C@@H]([C@@H](N=[N+]=[N-])C(=O)OCc2ccccc2)[C@@H](OCc2ccccc2)[C@@]2(OCc3ccccc3)[C@@H](OCc3ccccc3)CO[C@@H]12`, for which the viability at 24 h, 200 ug/mL amounted to 64.2%.

System in a further data set: not listed separately
The experiment in a line: Cytotoxicity against human A549 cells assessed as cell viability at 2 ug/mL after 24 hrs by MTT assay relative to control. It counts as cell-based. Conditions: read-out: Activity. Summed up: as §1
On to `COC(=O)[C@@H](N=[N+]=[N-])[C@@H]1O[C@@H](n2cnc3nc(NC(C)=O)nc(Cl)c32)[C@@H]2OC[C@H](OCc3ccccc3)[C@]2(OCc2ccccc2)[C@@H]1OCc1ccccc1`, for which the viability at 24 h, 2 ug/mL was 77.7%.

As to `CO[C@H]1O[C@@H]([C@@H](N=[N+]=[N-])C(=O)OCc2ccccc2)[C@@H](OCc2ccccc2)[C@@]2(OCc3ccccc3)[C@@H](OCc3ccccc3)CO[C@@H]12`, the viability at 24 h, 2 ug/mL was 76.2%.

System in the next data set: not listed separately
The experiment in a line: Cytotoxicity against human A549 cells assessed as cell viability at 20 ug/mL after 24 hrs by MTT assay relative to control. It counts as cell-based. The settings on record: read-out: Activity. Summed up:
as §1
Regarding `COC(=O)[C@@H](N=[N+]=[N-])[C@@H]1O[C@@H](n2cnc3nc(NC(C)=O)nc(Cl)c32)[C@@H]2OC[C@H](OCc3ccccc3)[C@]2(OCc2ccccc2)[C@@H]1OCc1ccccc1`, the viability at 24 h, 20 ug/mL came to 40.8%.

Consider `CO[C@H]1O[C@@H]([C@@H](N=[N+]=[N-])C(=O)OCc2ccccc2)[C@@H](OCc2ccccc2)[C@@]2(OCc3ccccc3)[C@@H](OCc3ccccc3)CO[C@@H]12`, for which the viability at 24 h, 20 ug/mL is 63.6%.

A further data set concerns the target T1, Cholinesterase (Homo sapiens, UniProt P06276). The experiment in a line: Inhibition of BChE in human serum assessed as hydrolysis of butyrylthiocholine at 10 ug/mL by Ellman's method.
Conditions: not given
Summed up: (§2)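 Human serum BChE (0.44 U/mL solution) in 0.1 M phosphate buffer pH 8.0 with S-butyrylthiocholine iodide and DTNB. Absorbance at 410 nm followed kinetically for 4 min at 30 °C, at least four replicates. Inhibition % = 100 − 100·V/V_max, where V_max comes from blanks without inhibitor; one-sided t-test. IC50 obtained by non-linear regression of the dose–response, given as mean ± SEM.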
Background: In Ellman's method for cholinesterases, released thiocholine reacts with DTNB.
Take `CCN(C)C(=O)Oc1cccc([C@H](C)N(C)C)c1` [RIVASTIGMINE]: the inhibition came to 100%.

As to `CC(=O)Nc1nc(Cl)c2c(ncn2[C@@H]2O[C@@H]([C@@H](N=[N+]=[N-])C(=O)OCc3ccccc3)[C@@H](OCc3ccccc3)[C@@]3(OCc4ccccc4)[C@@H](OCc4ccccc4)CO[C@@H]23)n1`, the inhibition was 79%.

Regarding `CO[C@H]1O[C@@H]([C@@H](N=[N+]=[N-])C(=O)OCc2ccccc2)[C@@H](OCc2ccccc2)[C@@]2(OCc3ccccc3)[C@@H](OCc3ccccc3)CO[C@@H]12`, the inhibition is 73%.

System in a further data set: not listed separately
The experiment in a line: Cytotoxicity against human A549 cells assessed as cell viability at 2000 ug/mL after 24 hrs by MTT assay relative to control. It counts as cell-based. Conditions: read-out: Activity. Summed up:
as §1
Turning to `COC(=O)[C@@H](N=[N+]=[N-])[C@@H]1O[C@@H](n2cnc3nc(NC(C)=O)nc(Cl)c32)[C@@H]2OC[C@H](OCc3ccccc3)[C@]2(OCc2ccccc2)[C@@H]1OCc1ccccc1`, the viability at 24 h, 2000 ug/mL was 15.1%.

Take `CO[C@H]1O[C@@H]([C@@H](N=[N+]=[N-])C(=O)OCc2ccccc2)[C@@H](OCc2ccccc2)[C@@]2(OCc3ccccc3)[C@@H](OCc3ccccc3)CO[C@@H]12`: the viability at 24 h, 2000 ug/mL turned out to be 16%.

System in a further data set: not listed separately
The experiment in a line: Cytotoxicity against human A549 cells assessed as cell viability at 100 ug/mL after 24 hrs by MTT assay relative to control. It counts as cell-based. The settings on record: read-out: Activity. Summed up:
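A549 cells seeded, allowed to attach 24 h, then exposed to compound for 24 h; hydrogen peroxide positive control, solvent negative control. MTT added at 48 h of culture (final 0.5 mg/mL), 3 h incubation, cells washed twice, formazan dissolved in DMSO with 20 min shaking at room temperature; viable, metabolically active cells quantified.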
Take `CCN(C)C(=O)Oc1cccc([C@H](C)N(C)C)c1` [RIVASTIGMINE]: the viability at 24 h, 100 ug/mL is 89%.

The target in another data set is T1, Cholinesterase. The experiment in a line: Inhibition of BChE in human serum assessed as hydrolysis of butyrylthiocholine at 100 ug/mL by Ellman's method. It counts as cell-free.
Conditions: not given
The method in brief: as §2
As for `CCN(C)C(=O)Oc1cccc([C@H](C)N(C)C)c1` [RIVASTIGMINE], the inhibition was found to be 100%.

`CC(=O)Nc1nc(Cl)c2c(ncn2[C@@H]2O[C@@H]([C@@H](N=[N+]=[N-])C(=O)OCc3ccccc3)[C@@H](OCc3ccccc3)[C@@]3(OCc4ccccc4)[C@@H](OCc4ccccc4)CO[C@@H]23)n1`: the inhibition amounted to 91%.

As to `CO[C@H]1O[C@@H]([C@@H](N=[N+]=[N-])C(=O)OCc2ccccc2)[C@@H](OCc2ccccc2)[C@@]2(OCc3ccccc3)[C@@H](OCc3ccccc3)CO[C@@H]12`, the inhibition was 98%.

System in another data set: not listed separately
The experiment in a line: Cytotoxicity against human A549 cells assessed as cell viability at 0.2 ug/mL after 24 hrs by MTT assay relative to control. It counts as cell-based. The settings on record: read-out: Activity. The method in brief:
as §1
Take `COC(=O)[C@@H](N=[N+]=[N-])[C@@H]1O[C@@H](n2cnc3nc(NC(C)=O)nc(Cl)c32)[C@@H]2OC[C@H](OCc3ccccc3)[C@]2(OCc2ccccc2)[C@@H]1OCc1ccccc1`: the viability at 24 h, 0.2 ug/mL worked out at 103%.

As to `CO[C@H]1O[C@@H]([C@@H](N=[N+]=[N-])C(=O)OCc2ccccc2)[C@@H](OCc2ccccc2)[C@@]2(OCc3ccccc3)[C@@H](OCc3ccccc3)CO[C@@H]12`, the viability at 24 h, 0.2 ug/mL is 90.5%.

A further data set deals with T1, Cholinesterase. The experiment in a line: Inhibition of BChE in human serum assessed as hydrolysis of butyrylthiocholine at 0.1 ug/mL by Ellman's method.
Conditions: not given
The method in brief: as §2
`CCN(C)C(=O)Oc1cccc([C@H](C)N(C)C)c1` [RIVASTIGMINE]: the inhibition is 76%.

Regarding `CC(=O)Nc1nc(Cl)c2c(ncn2[C@@H]2O[C@@H]([C@@H](N=[N+]=[N-])C(=O)OCc3ccccc3)[C@@H](OCc3ccccc3)[C@@]3(OCc4ccccc4)[C@@H](OCc4ccccc4)CO[C@@H]23)n1`, the inhibition was 63%.

The target of a further data set is T1, Cholinesterase. The experiment in a line: Inhibition of BChE in human serum assessed as hydrolysis of butyrylthiocholine at 0.01 ug/mL by Ellman's method.
Conditions: not given
The format is cell-free. Summed up: as §2
Take `CC(=O)Nc1nc(Cl)c2c(ncn2[C@@H]2O[C@@H]([C@@H](N=[N+]=[N-])C(=O)OCc3ccccc3)[C@@H](OCc3ccccc3)[C@@]3(OCc4ccccc4)[C@@H](OCc4ccccc4)CO[C@@H]23)n1`: the inhibition was 10%.

For another data set, the target named is T1, Cholinesterase. The experiment in a line: Inhibition of BChE in human serum assessed as hydrolysis of butyrylthiocholine by Ellman's method. It counts as cell-free.
Conditions: not given
The method in brief: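 Human serum BChE (0.44 U/mL solution) in 0.1 M phosphate buffer pH 8.0 with S-butyrylthiocholine iodide and DTNB. Absorbance at 410 nm followed kinetically for 4 min at 30 °C, at least four replicates. IC50 obtained by non-linear regression of the dose–response, given as mean ± SEM.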
Take `CC(=O)Nc1nc(Cl)c2c(ncn2[C@@H]2O[C@@H]([C@@H](N=[N+]=[N-])C(=O)OCc3ccccc3)[C@@H](OCc3ccccc3)[C@@]3(OCc4ccccc4)[C@@H](OCc4ccccc4)CO[C@@H]23)n1`: the IC50 is 0.14 µM.

With `CO[C@H]1O[C@@H]([C@@H](N=[N+]=[N-])C(=O)OCc2ccccc2)[C@@H](OCc2ccccc2)[C@@]2(OCc3ccccc3)[C@@H](OCc3ccccc3)CO[C@@H]12`, the IC50 came to 13.4 µM.

Another data set has as its target T2, Acetylcholinesterase (Bos taurus) (UniProt P23795).
T2 sequence (whole entry): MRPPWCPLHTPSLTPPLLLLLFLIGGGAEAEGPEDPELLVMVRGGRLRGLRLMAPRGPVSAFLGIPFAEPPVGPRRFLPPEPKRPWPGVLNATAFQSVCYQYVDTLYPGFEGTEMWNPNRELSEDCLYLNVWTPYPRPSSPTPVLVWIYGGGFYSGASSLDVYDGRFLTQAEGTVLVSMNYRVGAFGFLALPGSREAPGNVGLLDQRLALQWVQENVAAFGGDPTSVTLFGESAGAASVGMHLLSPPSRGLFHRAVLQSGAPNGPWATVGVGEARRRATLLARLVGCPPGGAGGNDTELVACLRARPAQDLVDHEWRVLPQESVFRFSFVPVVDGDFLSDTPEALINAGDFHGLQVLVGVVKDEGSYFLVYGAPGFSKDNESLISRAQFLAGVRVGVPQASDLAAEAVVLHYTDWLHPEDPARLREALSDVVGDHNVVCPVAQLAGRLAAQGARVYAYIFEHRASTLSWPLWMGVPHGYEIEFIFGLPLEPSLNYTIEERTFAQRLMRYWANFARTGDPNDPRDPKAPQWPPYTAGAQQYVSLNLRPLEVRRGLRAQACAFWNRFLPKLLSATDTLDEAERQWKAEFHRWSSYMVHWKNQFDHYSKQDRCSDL
The experiment in a line: Inhibition of AChE in bovine erythrocytes assessed as hydrolysis of acetylthiocholine by Ellman's method.
Conditions: not given
Summed up: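 Bovine erythrocyte AChE (1.32 U/mL solution) in 0.1 M phosphate buffer pH 8.0 with acetylthiocholine iodide and DTNB. Yellow product read kinetically at 410 nm for 4 min at 30 °C. Rates compared with no-inhibitor V_max; inhibition % = 100 − 100·V/V_max. At least four replicates. One-sided t-test against 0% inhibition.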
As to `CCN(C)C(=O)Oc1cccc([C@H](C)N(C)C)c1` [RIVASTIGMINE], the inhibition entry was “inactive”.

Regarding `CC(=O)Nc1nc(Cl)c2c(ncn2[C@@H]2O[C@@H]([C@@H](N=[N+]=[N-])C(=O)OCc3ccccc3)[C@@H](OCc3ccccc3)[C@@]3(OCc4ccccc4)[C@@H](OCc4ccccc4)CO[C@@H]23)n1`, the inhibition entry was “inactive”.

For `COC(=O)[C@@H](N=[N+]=[N-])[C@@H]1O[C@@H](n2cnc3nc(NC(C)=O)nc(Cl)c32)[C@@H]2OC[C@H](OCc3ccccc3)[C@]2(OCc2ccccc2)[C@@H]1OCc1ccccc1`, the inhibition entry was “inactive”.

`CO[C@H]1O[C@@H]([C@@H](N=[N+]=[N-])C(=O)OCc2ccccc2)[C@@H](OCc2ccccc2)[C@@]2(OCc3ccccc3)[C@@H](OCc3ccccc3)CO[C@@H]12`: the inhibition entry was “inactive”.

A further data set addresses T1, Cholinesterase. The experiment in a line: Inhibition of BChE in human serum assessed as hydrolysis of butyrylthiocholine at 1 ug/mL by Ellman's method. It counts as cell-free.
Conditions: not given
The method in brief:
as §2
For the molecule `CCN(C)C(=O)Oc1cccc([C@H](C)N(C)C)c1` [RIVASTIGMINE], the inhibition is 100%.

`CC(=O)Nc1nc(Cl)c2c(ncn2[C@@H]2O[C@@H]([C@@H](N=[N+]=[N-])C(=O)OCc3ccccc3)[C@@H](OCc3ccccc3)[C@@]3(OCc4ccccc4)[C@@H](OCc4ccccc4)CO[C@@H]23)n1`: the inhibition worked out at 77%.

For `CO[C@H]1O[C@@H]([C@@H](N=[N+]=[N-])C(=O)OCc2ccccc2)[C@@H](OCc2ccccc2)[C@@]2(OCc3ccccc3)[C@@H](OCc3ccccc3)CO[C@@H]12`, the inhibition was 14%.

Usually inhibition stands for the share of the control response that was lost under treatment. The term IC50 denotes the concentration that gives 50% inhibition.
